Results reported in ChEMBL document CHEMBL4270599, “Synthesis of a 3'-C-ethynyl-β-d-ribofuranose purine nucleoside library: Discovery of C7-deazapurine analogs as potent antiproliferative nucleosides” (Eur J Med Chem, 2018).

Experiments:
HCT-15 = assay: Growth inhibition of human HCT15 cells assessed as cell growth at 10^-5 M incubated for 48 hrs by sulforhodamine B assay relative to control; format: functional; conditions: HCT-15, 48 h, read-out: Activity
786-0 = assay: Growth inhibition of human 786-0 cells assessed as cell growth at 10^-7 M incubated for 48 hrs by sulforhodamine B assay relative to control; format: functional; conditions: 786-0, 48 h, read-out: Activity
NCI-H322M = assay: Cytotoxicity against human NCI-H322M cells after 48 hrs by SRB assay; format: functional; conditions: for GI50: read-out: GI50; for TGI: read-out: TGI; for CC50: read-out: pLC50 (the source's name) (converted)
RPMI-8226 = assay: Cytotoxicity against human RPMI8226 cells after 48 hrs by SRB assay; format: functional; conditions: RPMI-8226, 48 h; for GI50: read-out: GI50; for CC50: read-out: LC50 (the source's name); for TGI: read-out: TGI
MCF7 = assay: Growth inhibition of human MCF7 cells assessed as cell growth at 10^-6 M incubated for 48 hrs by sulforhodamine B assay relative to control; format: functional; conditions: MCF7, 48 h, read-out: Activity
NCI-H522 = assay: Growth inhibition of human NCI-H522 cells assessed as cell growth at 10^-8 M incubated for 48 hrs by sulforhodamine B assay relative to control; format: functional; conditions: NCI-H522, 48 h, read-out: Activity
OVCAR-8 = assay: Cytotoxicity against human OVCAR8 cells after 48 hrs by SRB assay; format: functional; conditions: OVCAR-8, 48 h; for GI50: read-out: GI50; for TGI: read-out: TGI
EKVX = assay: Growth inhibition of human EKVX cells assessed as cell growth at 10^-7 M incubated for 48 hrs by sulforhodamine B assay relative to control; format: functional; conditions: read-out: Activity
BT-549 = assay: Cytotoxicity against human BT549 cells after 48 hrs by SRB assay; format: functional; conditions: BT-549, 48 h; for GI50: read-out: GI50; for TGI: read-out: TGI
NCI-H460 = assay: Growth inhibition of human NCI-H460 cells assessed as cell growth at 10^-8 M incubated for 48 hrs by sulforhodamine B assay relative to control; format: functional; conditions: NCI-H460, 48 h, read-out: Activity
CCRF-CEM [1] = assay: Growth inhibition of human CCRF-CEM cells assessed as cell growth at 10^-7 M incubated for 48 hrs by sulforhodamine B assay relative to control; format: functional; conditions: read-out: Activity
CCRF-CEM [2] = assay: Growth inhibition of human CCRF-CEM cells assessed as cell growth at 10^-5 M incubated for 48 hrs by sulforhodamine B assay relative to control; format: functional; conditions: read-out: Activity
Hs-578T = assay: Growth inhibition of human Hs 578T cells assessed as cell growth at 10^-7 M incubated for 48 hrs by sulforhodamine B assay relative to control; format: functional; conditions: read-out: Activity
A498 = assay: Growth inhibition of human A498 cells assessed as cell growth at 10^-8 M incubated for 48 hrs by sulforhodamine B assay relative to control; format: functional; conditions: A498, 48 h, read-out: Activity
HL-60(TB) = assay: Growth inhibition of human HL-60(TB) cells assessed as cell growth at 10^-7 M incubated for 48 hrs by sulforhodamine B assay relative to control; format: functional; conditions: HL-60, 48 h, read-out: Activity
HMEC-1 = assay: Antiproliferative activity against HMEC1 cells after 4 days by Coulter counter method; format: cell-based; conditions: Homo sapiens, HMEC-1, 96 h
Outline: (§1)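 Primary HUVEC, primary HMVEC-d and the HMEC-1 line seeded at 20,000 cells/well in gelatin-coated plates in EC growth medium (EGM2). After overnight incubation, 5-fold compound dilutions added. Cells proliferated four days with compound, then trypsinized and counted by Coulter counter to derive IC₅₀.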

OVCAR-4 = assay: Growth inhibition of human OVCAR4 cells assessed as cell growth at 10^-7 M incubated for 48 hrs by sulforhodamine B assay relative to control; format: functional; conditions: OVCAR-4, 48 h, read-out: Activity
ACHN = assay: Growth inhibition of human ACHN cells assessed as cell growth at 10^-5 M incubated for 48 hrs by sulforhodamine B assay relative to control; format: functional; conditions: read-out: Activity
NCI-H226 = assay: Growth inhibition of human NCI-H226 cells assessed as cell growth at 10^-8 M incubated for 48 hrs by sulforhodamine B assay relative to control; format: functional; conditions: NCI-H226, 48 h, read-out: Activity
HT-29 = assay: Growth inhibition of human HT-29 cells assessed as cell growth at 10^-8 M incubated for 48 hrs by sulforhodamine B assay relative to control; format: functional; conditions: HT-29, 48 h, read-out: Activity
UACC-62 = assay: Growth inhibition of human UACC62 cells assessed as cell growth at 10^-6 M incubated for 48 hrs by sulforhodamine B assay relative to control; format: functional; conditions: UACC-62, 48 h, read-out: Activity
SNB-19 = assay: Cytotoxicity against human SNB19 cells after 48 hrs by SRB assay; format: functional; conditions: SNB-19, 48 h; for GI50: read-out: GI50
HUVEC = assay: Antiproliferative activity against HUVEC cells after 4 days by Coulter counter method; format: cell-based; conditions: Homo sapiens, 96 h; outline: as §1
M14 = assay: Cytotoxicity against human M14 cells after 48 hrs by SRB assay; format: functional; conditions: M14, 48 h; for GI50: read-out: GI50; for CC50: read-out: LC50 (the source's name); for TGI: read-out: TGI
Malme-3M = assay: Growth inhibition of human MALME-3M cells assessed as cell growth at 10^-7 M incubated for 48 hrs by sulforhodamine B assay relative to control; format: functional; conditions: read-out: Activity
[3] = Antiproliferative activity against HELF cells after 4 days by Coulter counter method; format: cell-based; conditions: Homo sapiens, 96 h
NCI/ADR-RES [4] = assay: Cytotoxicity against human NCI-ADR-RES cells after 48 hrs by SRB assay; format: functional; conditions: for GI50: read-out: GI50; for CC50: read-out: pLC50 (the source's name) (converted)
IGROV-1 = assay: Growth inhibition of human IGROV1 cells assessed as cell growth at 10^-4 M incubated for 48 hrs by sulforhodamine B assay relative to control; format: functional; conditions: IGROV-1, 48 h, read-out: Activity
HOP-92 = assay: Growth inhibition of human HOP92 cells assessed as cell growth at 10^-8 M incubated for 48 hrs by sulforhodamine B assay relative to control; format: functional; conditions: HOP-92, 48 h, read-out: Activity
KM12 = assay: Growth inhibition of human KM12 cells assessed as cell growth at 10^-6 M incubated for 48 hrs by sulforhodamine B assay relative to control; format: functional; conditions: KM12, 48 h, read-out: Activity
NCI/ADR-RES [5] = assay: Growth inhibition of human NCI/ADR-RES cells assessed as cell growth at 10^-8 M incubated for 48 hrs by sulforhodamine B assay relative to control; format: functional; conditions: read-out: Activity
MOLT-4 = assay: Growth inhibition of human MOLT4 cells assessed as cell growth at 10^-6 M incubated for 48 hrs by sulforhodamine B assay relative to control; format: functional; conditions: MOLT-4, 48 h, read-out: Activity
[6] = read-out: pLC50 (the source's name) (converted)
[7] = read-out: LC50 (the source's name)

**Q.** What does the source list for `C#C[C@@]1(O)[C@@H](CO)O[C@@H](n2cc(I)c3c(N)ncnc32)[C@@H]1O`?
**A.** growth at 10 µM (HCT-15): 2 to 3%; growth at 0.1 µM (786-0): 72 to 79%; GI50 (NCI-H322M): 405 to 683 nM; TGI (NCI-H322M): 7490 to 42800 nM; CC50 (NCI-H322M): > 100000 nM; GI50 (RPMI-8226): 275 to 428 nM; CC50 (RPMI-8226): 91500 to 100000 nM; TGI (RPMI-8226): 4570 to 6650 nM; growth at 1 µM (MCF7): 1 to 6%; growth at 0.01 µM (NCI-H522): 83 to 85%; GI50 (OVCAR-8): 42.3 to 49 nM; TGI (OVCAR-8): 1460 to 100000 nM; CC50 (OVCAR-8; [6]): > 100000 nM; growth at 0.1 µM (EKVX): 69 to 75%; GI50 (BT-549): 175 to 384 nM; TGI (BT-549): 3260 to 4940 nM; CC50 (BT-549; [6]): > 100000 nM; growth at 0.01 µM (NCI-H460): 91 to 92%; growth at 0.1 µM (CCRF-CEM [1]): 72 to 74%; growth at 10 µM (CCRF-CEM [2]): 5 to 6%; growth at 0.1 µM (Hs-578T): 73 to 84%; growth at 0.01 µM (A498): 88 to 102%; growth at 0.1 µM (HL-60(TB)): 16 to 43%; IC50 (HMEC-1): 18 nM; growth at 0.1 µM (OVCAR-4): 87 to 91%; growth at 10 µM (ACHN): 5%; growth at 0.01 µM (NCI-H226): 84 to 97%; growth at 0.01 µM (HT-29): 56 to 73%; growth at 1 µM (UACC-62): 40 to 43%; GI50 (SNB-19): 53.5 to 185 nM; CC50 (SNB-19; [7]): > 100000 nM; TGI (SNB-19; read-out: TGI): 25000 to 100000 nM; IC50 (HUVEC): 9.9 nM; GI50 (M14): 393 to 611 nM; CC50 (M14): 55500 to 100000 nM; TGI (M14): 8470 to 10700 nM; growth at 0.1 µM (Malme-3M): 78 to 99%; IC50 [3]: 32 nM; GI50 (NCI/ADR-RES [4]): 63.7 to 83.9 nM; TGI (NCI/ADR-RES [4]; read-out: TGI): 4190 to 14900 nM; CC50 (NCI/ADR-RES [4]): > 100000 nM; growth at 100 µM (IGROV-1): 2 to 3%; growth at 0.01 µM (HOP-92): 58 to 74%; growth at 1 µM (KM12): 25 to 27%; growth at 0.01 µM (NCI/ADR-RES [5]): 86 to 88%

**Q.** What does the source list for `C#C[C@@]1(O)[C@@H](CO)O[C@@H](n2cc(Cl)c3c(N)ncnc32)[C@@H]1O`?
**A.** growth at 10 µM (HCT-15): 1%; growth at 0.1 µM (786-0): 89 to 94%; GI50 (NCI-H322M): 206 to 334 nM; TGI (NCI-H322M): 2120 to 4630 nM; CC50 (NCI-H322M): > 100000 nM; GI50 (RPMI-8226): 144 to 159 nM; CC50 (RPMI-8226): > 100000 nM; TGI (RPMI-8226): 521 to 708 nM; growth at 1 µM (MCF7): 1 to 4%; growth at 0.01 µM (NCI-H522): 82 to 88%; GI50 (OVCAR-8): 10.2 to 33.6 nM; CC50 (OVCAR-8; [7]): > 100000 nM; TGI (OVCAR-8): 730 to 1480 nM; growth at 0.1 µM (EKVX): 78 to 79%; GI50 (BT-549): 223 to 228 nM; TGI (BT-549): 640 to 685 nM; growth at 0.01 µM (NCI-H460): 45 to 96%; growth at 0.1 µM (CCRF-CEM [1]): 76 to 80%; growth at 10 µM (CCRF-CEM [2]): 2 to 4%; growth at 0.1 µM (Hs-578T): 100 to 107%; growth at 0.01 µM (A498): 103 to 107%; growth at 0.1 µM (HL-60(TB)): 19 to 47%; IC50 (HMEC-1): 3.5 nM; growth at 0.1 µM (OVCAR-4): 89 to 95%; growth at 10 µM (ACHN): -30%; growth at 0.01 µM (NCI-H226): 99 to 108%; growth at 0.01 µM (HT-29): 83 to 92%; growth at 1 µM (MOLT-4): 2%; GI50 (SNB-19): 21 to 204 nM; TGI (SNB-19; read-out: TGI): 294 nM; CC50 (SNB-19; [6]): > 100000 nM; TGI (SNB-19; read-out: pTGI (converted)): 295 nM; IC50 (HUVEC): 4.9 nM; GI50 (M14): 157 to 200 nM; CC50 (M14): > 100000 nM; TGI (M14): 520 to 659 nM; growth at 0.1 µM (Malme-3M): 79 to 80%; IC50 [3]: 9.2 nM; GI50 (NCI/ADR-RES [4]): 50.6 to 54.6 nM; TGI (NCI/ADR-RES [4]; read-out: TGI): 777 nM; CC50 (NCI/ADR-RES [4]): > 100000 nM; TGI (NCI/ADR-RES [4]; read-out: pTGI (converted)): 776 nM; growth at 0.01 µM (HOP-92): 90 to 97%; growth at 1 µM (KM12): 3 to 12%; growth at 0.01 µM (NCI/ADR-RES [5]): 77 to 82%
